According to publication PMC12398596 (Nature Communications, 2025):

What was measured:
sAβ42 [1] = assay: Dynamic light scattering, sAβ42 with compounds; assay type: physicochemical; conditions: PBS; for shift of sAβ42 particle size to single range around 100 nm: sAβ42 + compound
caspase-3 = assay: Cleaved caspase-3 in BV2 cells, Western blot; assay type: cell-based, mouse; conditions: sAβ42, fAβ42 0.5 μM; hPAβ42 1.0 μM P2CSKn + 0.5 μM sAβ42; 12 h
fAβ42 [2] = biological target: T1, fAβ42 (Homo sapiens, UniProt P05067); assay: ThT fluorescence kinetics of preformed fAβ42; assay type: biochemical; conditions: sAβ42 10 μM, 37 °C
fFITC-Aβ42 = assay: LSCM re-assembly of fFITC-Aβ42 plaques; assay type: biochemical; conditions: fFITC-Aβ42 5.0 μM, compound 25 μM, PBS
fAβ42 [3] = biological target: T1, fAβ42; assay: PICUP-Western blot of fAβ42, antibody 4G8; assay type: biochemical; conditions: fAβ42 20 μM, 37 °C, P2CSKn result at 0.5 eq. (10 μM)
Mrc1 mRNA in BV2 cells = assay: Mrc1 mRNA in BV2 cells, rt-qPCR; assay type: cell-based, mouse; conditions: for expression of Mrc1 mRNA, TLR agonists (in words): LPS 1.0 μg/mL, Pam3CSK4 1.0 μM, Pam2CSK4 1.0 μM, zymosan A 50 μg/mL
TLR2, BV2 cells = assay: Phagocytosis of FITC-Aβ42 forms in TLR2-WT; assay type: cell-based, mouse; conditions: 0.5 μM, 30 min; for uptake in TLR2-knockdown BV2 cells: TLR2-siRNA; for uptake in BV2-NC cells: null-siRNA control
BV2 cells [4] = assay: Degradation of FITC-Aβ42 forms in BV2 cells; assay type: cell-based, mouse; conditions: for degradation of intracellular FITC-Aβ42: 0.5 μM FITC-Aβ42 forms, 180 min then washed
TLR2 = assay: Cellular colocalization of FITC-Aβ42/RhoB-P2CSKn/TLR2, LSCM; assay type: cell-based, mouse; conditions: RhoB-P2CSKn 1.0 μM, sFITC-Aβ42 0.5 μM, 1 h
primary microglia = assay: Phagocytosis of sFITC-Aβ42 in primary microglia, flow cytometry; assay type: cell-based, mouse
Msr1 mRNA in BV2 cells = assay: Msr1 mRNA in BV2 cells, rt-qPCR; assay type: cell-based, mouse; conditions: for expression of Msr1 mRNA, TLR agonists (in words): LPS 1.0 μg/mL, Pam2CSK4 1.0 μM, zymosan A 50 μg/mL, flagellin 200 nM
BV2 cells [5] = assay: Phagocytosis of fluorescent microsphere in BV2 cells, flow cytometry; assay type: cell-based, mouse; conditions: fAβ42 0.5 μM
Marco mRNA in BV2 cells = assay: Marco mRNA in BV2 cells, rt-qPCR; assay type: cell-based, mouse; conditions: for expression of Marco mRNA, TLR agonists (in words): LPS 1.0 μg/mL, Pam2CSK4 1.0 μM, flagellin 200 nM
fAβ42 [6] = biological target: T1, fAβ42; assay: Dynamic light scattering, fAβ42 with P2CSKn, time-dependent; assay type: physicochemical
BV2 cells [7] = assay: RNA-seq of BV2 cells; assay type: cell-based, mouse
sAβ42 [8] = assay: Tyndall effect of sAβ42 with compounds; assay type: physicochemical; conditions: PBS; for Tyndall effect of sAβ42 on addition of compound: imaged immediately after mixing; for Tyndall effect of compound itself (self-aggregation): compound alone
BV2 cells [9] = assay: Treat & wash phagocytosis of fFITC-Aβ42 in BV2 cells; assay type: cell-based, mouse
Iba1 = assay: Local cortex injection, Iba1, APP/PS1 mice; assay type: in vivo, APP/PS1 transgenic mice; conditions: 13-month-old APP/PS1, cortex, 100 μM 300 nL, 5 d, mean ± SD
Procedure, shortened: (§1)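 13-month APP/PS1 mice (C57BL/6 background) under sodium pentobarbital (50 mg/kg) received a unilateral stereotaxic cortical injection (AP +1.0, ML ±1.0, DV −1.0) of compound or reference (100 μM, 300 nL saline, with Hoechst 33342) at 50 nL/min. Perfusion-fixed (PBS, 4% PFA) at 2 or 5 days and sections immunostained. Ratio = signal at injection zone (>80% max dye) over adjacent zone (>200 μm away, <10% dye); 50 μm around needle track excluded.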

Aβ plaque [10] = assay: Local cortex injection, Aβ by antibody OC, APP/PS1 mice; assay type: in vivo, APP/PS1 transgenic mice; conditions: 13-month-old APP/PS1, cortex, 100 μM 300 nL, 5 d, mean ± SD
Procedure, shortened: as §1

NLRP3 = NLRP3 protein in BV2 cells, Western blot; assay type: cell-based, mouse; conditions: 1.0 μM, 12 h
BV2 cells [11] = assay: Phagocytosis of fFITC-Aβ42 in BV2 cells, flow cytometry; assay type: cell-based, mouse; conditions: fFITC-Aβ42 0.5 μM, 8 eq., 180 min, mean ± SD, n = 3
MSR1 = MSR1 protein in BV2 cells, Western blot; assay type: cell-based, mouse; conditions: P2CSKn or Pam2CSK4 1.0 μM, 12 h
Aβ plaque [12] = assay: Local cortex injection, Aβ plaque by Thioflavin S, APP/PS1 mice; assay type: in vivo, APP/PS1 transgenic mice; conditions: 13-month-old APP/PS1, cortex, 100 μM 300 nL, 5 d, mean ± SD
Procedure, shortened: as §1

MARCO = MARCO protein in BV2 cells, Western blot; assay type: cell-based, mouse; conditions: P2CSKn or Pam2CSK4 1.0 μM, 12 h
BV2 cells [13] = assay: Normal vs treat & wash phagocytosis of sFITC-Aβ42 in BV2 cells; assay type: cell-based, mouse; conditions: mean ± SD, n = 3
BV2 cells [14] = assay: Phagocytosis of sFITC-Aβ42 in BV2 cells, flow cytometry; assay type: cell-based, mouse; conditions: sFITC-Aβ42 0.5 μM, 2 eq., 180 min, mean ± SD, n = 3
BV2 cells [15] = assay: Colocalization of P2CSKn-pretreated sFITC-Aβ42 with LysoTracker Red in BV2 cells; assay type: cell-based, mouse; conditions: chloroquine 10 μM, 1 h pretreatment
Aβ plaque [16] = assay: Local hippocampus injection, Aβ plaque by Thioflavin S, APP/PS1 mice; assay type: in vivo, APP/PS1 transgenic mice; conditions: 9-month-old APP/PS1, hippocampus, 100 μM 300 nL, 5 d, mean ± SD
Procedure, shortened: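 APP/PS1 mice (9 or 16 months) under pentobarbital (50 mg/kg) received stereotaxic injections of test compound (100 μM, 300 nL saline, with Alexa Fluor 594) into right dorsal hippocampus (AP −2.2, ML +1.5, DV −1.9 mm) and reference into left. Meloxicam 5.0 mg/kg s.c. given pre-surgery and every 12 h for 3 days. Perfusion-fixed at 5 or 10 days, DAPI-counterstained. INJ/ADJ ratios compared between hemispheres.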

[17] = equimolar P2CSKn + fAβ42 (20 μM), whole sample, initial
[18] = fAβ42 only 20 μM, whole sample, 18.5 h
[19] = fAβ42 only 20 μM, whole sample, initial
[20] = fAβ42 only, supernatant, 18.5 h
[21] = 1.0 μM, 12 h, in the absence or presence of Aβ42 species

sAβ42: soluble Aβ42
hydrodynamic diameter, peak 1 (sAβ42 [1]; sAβ42 alone): around 3 nm | hydrodynamic diameter, peak 2 (sAβ42 [1]; sAβ42 alone): ~12 nm | apoptosis of BV2 cells, cleaved caspase-3 (caspase-3): significant apoptosis | lag time of β-sheet formation (fAβ42 [2]): 6.5 h

KLVFFn
shift of sAβ42 particle size to single range around 100 nm (sAβ42 [1]): did not occur | co-location with / reshaping of FITC-Aβ42 plaque (fFITC-Aβ42): did not occur | oligomer alteration in fAβ42 (fAβ42 [3]): not observed

Pam3CSK4
expression of Mrc1 mRNA, TLR agonists (in words) (Mrc1 mRNA in BV2 cells): significantly attenuated

fFITC-Aβ42: pre-formed fibrillar FITC-Aβ42
uptake in TLR2-knockdown BV2 cells (TLR2, BV2 cells): 12.8% | uptake in BV2-NC cells (TLR2, BV2 cells): ~ 39.2% | degradation of intracellular FITC-Aβ42 (BV2 cells [4]): efficiently degraded

sFITC-Aβ42: soluble FITC-labeled Aβ42
co-localization of TLR2 with RhoB-P2CSKn and FITC-Aβ42 (TLR2): rarely observed | cell population with engulfed sFITC-Aβ42 (primary microglia; sFITC-Aβ42 0.5 μM alone, within about 360 min): ~ 40% | intracellular accumulation of FITC-Aβ42 (primary microglia; sFITC-Aβ42 0.5 μM ± P2CSKn 1.0 μM): extremely low | uptake in TLR2-knockdown BV2 cells (TLR2, BV2 cells): 12.6% | uptake in BV2-NC cells (TLR2, BV2 cells): ~ 27.3% | degradation of intracellular FITC-Aβ42 (BV2 cells [4]): efficiently degraded

fAβ42: pre-formed fibrillar Aβ42
expression of Msr1 mRNA (in words) (Msr1 mRNA in BV2 cells; fAβ42 0.5 μM, after 30 min): significantly suppressed | expression of Mrc1 mRNA (in words) (Mrc1 mRNA in BV2 cells; fAβ42 0.5 μM, after 30 min): significantly suppressed | uptake of fluorescent microsphere (in words) (BV2 cells [5]): time-dependently decreased | expression of Marco mRNA (in words) (Marco mRNA in BV2 cells; fAβ42 0.5 μM, after 60 min): significantly suppressed | apoptosis of BV2 cells, cleaved caspase-3 (caspase-3): significant apoptosis | hydrodynamic diameter, bimodal range (fAβ42 [6]; equimolar P2CSKn + fAβ42 (20 μM), whole sample, 0.5 h): 40–900 nm | hydrodynamic diameter, population 2 (fAβ42 [6]; [17]): ~700 nm | hydrodynamic diameter, population 3 (fAβ42 [6]; [17]): ~9000 nm | hydrodynamic diameter, population 1 (fAβ42 [6]; [18]): around 16 nm | hydrodynamic diameter, population 2 (fAβ42 [6]; [18]): ~136 nm | hydrodynamic diameter, population 3 (dominant) (fAβ42 [6]; [18]): ~6000 nm | hydrodynamic diameter, population 1 (fAβ42 [6]; [19]): about 40 nm | hydrodynamic diameter, population 2 (fAβ42 [6]; [19]): ~700 nm | hydrodynamic diameter, population 3 (fAβ42 [6]; [19]): ~6000 nm | hydrodynamic diameter, species 1 (fAβ42 [6]; [20]): around 107 nm | hydrodynamic diameter, species 2 (fAβ42 [6]; [20]): ~717 nm | hydrodynamic diameter, monomodal range (fAβ42 [6]; fAβ42 only, supernatant, until 4.5 h): 40–85 nm | phagosome-related genes, RNA-seq (BV2 cells [7]; fAβ42 0.5 μM, BV2, 12 h): significantly donwregulated | –log2(FC) of Msr1, Marco and Mrc1 (BV2 cells [7]; fAβ42 0.5 μM, BV2, 12 h): > 1 | Tlr2, Tlr4 or Tlr5 expression (BV2 cells [7]; fAβ42 treatment, RNA-seq): not significantly affected

Pam2KTK4-ahx-KLVFF-nal [P2KTKn]
Tyndall effect of sAβ42 on addition of compound (sAβ42 [8]): didn’t facilitate that of sAβ42 | Tyndall effect of compound itself (self-aggregation) (sAβ42 [8]): significant Tyndall effect

Flagellin
expression of Msr1 mRNA, TLR agonists (in words) (Msr1 mRNA in BV2 cells): failed to upregulate | expression of Marco mRNA, TLR agonists (in words) (Marco mRNA in BV2 cells): failed to upregulate

Pam2CSK4
phagocytosis of fFITC-Aβ42, treat & wash (BV2 cells [9]; 1.0 μM 6 h, washed, fFITC-Aβ42 0.5 μM 12 h, mean ± SD, n = 3): 43.8 ± 4.1% | increase in phagocytosis of fFITC-Aβ42, treat & wash (BV2 cells [9]; versus untreated fFITC-Aβ42): about 26% | INJ/ADJ Iba1 (Iba1): 5.79 ± 1.71 | mRNA of Msr1 (in words) (Msr1 mRNA in BV2 cells; [21]): upregulated | expression of Msr1 mRNA, TLR agonists (in words) (Msr1 mRNA in BV2 cells): substantially upregulated | INJ/ADJ OC (Aβ plaque [10]): 1.05 ± 0.28 | expression of Mrc1 mRNA, TLR agonists (in words) (Mrc1 mRNA in BV2 cells): significantly attenuated | protein level of NLRP3 (in words) (NLRP3): increased | Tyndall effect of sAβ42 on addition of compound (sAβ42 [8]): much less activity than P2CSKn | MFI180 (BV2 cells [11]): 24286 ± 520 | count180 (cells internalized FITC-Aβ42) (BV2 cells [11]): 89.2 ± 0.3% | protein level of MSR1 (in words) (MSR1): significant increase | shift of sAβ42 particle size to single range around 100 nm (sAβ42 [1]): did not occur | co-location with / reshaping of FITC-Aβ42 plaque (fFITC-Aβ42): did not occur | mRNA of Marco (in words) (Marco mRNA in BV2 cells; [21]): upregulated | expression of Marco mRNA, TLR agonists (in words) (Marco mRNA in BV2 cells): upregulated | INJ/ADJ TS (Aβ plaque [12]): 0.85 ± 0.11 | protein level of MARCO (in words) (MARCO): significant increase | phagocytosis of sFITC-Aβ42, treat & wash group (BV2 cells [13]; compound 1.0 μM 6 h, washed, sFITC-Aβ42 0.5 μM 12 h): 24.0 ± 2.3% | phagocytosis of sFITC-Aβ42, normal group (BV2 cells [13]; sFITC-Aβ42 0.5 μM pretreated with compound 1.0 μM 30 min, 12 h): 49.3 ± 4.1% | oligomer alteration in fAβ42 (fAβ42 [3]): not observed | MFI180 (BV2 cells [14]): 18911 ± 310

Zymosan A
expression of Msr1 mRNA, TLR agonists (in words) (Msr1 mRNA in BV2 cells): substantially upregulated | expression of Mrc1 mRNA, TLR agonists (in words) (Mrc1 mRNA in BV2 cells): significantly attenuated

Pam3CSK4-ahx-KLVFF-nal [P3CSKn]
Tyndall effect of sAβ42 on addition of compound (sAβ42 [8]): didn’t facilitate that of sAβ42 | Tyndall effect of compound itself (self-aggregation) (sAβ42 [8]): significant Tyndall effect

CCN(CC)CCCC(C)Nc1ccnc2cc(Cl)ccc12 (stereo not shown) [chloroquine]
lysosome amount and level of phagocytosis of hybrid aggregates (BV2 cells [15]): significantly reduced | degradation of intracellular FITC-Aβ42, effect of inhibitor (BV2 cells [4]; chloroquine pretreatment 10 μM, 1 h): almost completely abolished

Pam-KCKSKVFLKFK-ahx-nal [RP]
INJ/ADJ TS (Aβ plaque [16]): 1.12 ± 1.04
